Source: ChEMBL document CHEMBL3351593, “Potent nonimmunosuppressive cyclophilin inhibitors with improved pharmaceutical properties and decreased transporter inhibition” (J Med Chem, 2014)
Converted amounts (≈) assume the structure as drawn.

Key:
[1] = biological target: T1, Solute carrier organic anion transporter family member 1B3 (Homo sapiens, UniProt Q9NPD5); test: Inhibition of OATP1B3 (unknown origin) expressed in HEK293 cells using [3H]estradiol-17beta-glucuronide substrate; type: ADME, cell-based
T1 sequence (Q9NPD5 whole entry): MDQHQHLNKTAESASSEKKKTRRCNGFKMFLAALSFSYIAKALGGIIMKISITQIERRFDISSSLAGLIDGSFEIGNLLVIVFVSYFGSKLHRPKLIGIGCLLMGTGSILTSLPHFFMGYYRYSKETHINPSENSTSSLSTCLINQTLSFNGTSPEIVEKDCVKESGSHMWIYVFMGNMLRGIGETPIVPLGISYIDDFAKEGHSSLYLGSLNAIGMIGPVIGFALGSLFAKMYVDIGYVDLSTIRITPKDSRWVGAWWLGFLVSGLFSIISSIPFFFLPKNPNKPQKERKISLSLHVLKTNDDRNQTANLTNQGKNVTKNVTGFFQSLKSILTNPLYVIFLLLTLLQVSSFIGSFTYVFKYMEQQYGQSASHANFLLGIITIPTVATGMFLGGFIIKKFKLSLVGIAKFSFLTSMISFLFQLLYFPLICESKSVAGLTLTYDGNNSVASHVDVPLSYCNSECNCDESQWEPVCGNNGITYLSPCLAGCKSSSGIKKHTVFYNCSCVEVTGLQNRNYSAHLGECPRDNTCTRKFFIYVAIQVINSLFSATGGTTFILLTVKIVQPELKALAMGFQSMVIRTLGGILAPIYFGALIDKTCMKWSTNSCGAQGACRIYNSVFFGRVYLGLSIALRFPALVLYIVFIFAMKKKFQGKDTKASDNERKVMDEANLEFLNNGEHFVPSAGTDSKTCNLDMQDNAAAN
Procedure, shortened: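 Recombinant OATP1B1 or OATP1B3 expressed in HEK293 cells, with [3H]estradiol-17β-glucuronide as substrate; IC50 determined.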

[2] = Lipophilicity, log D of the compound; type: physicochemical; settings: octanol/water
[3] = biological target: Peptidyl-prolyl cis-trans isomerase B (Homo sapiens, UniProt P23284); test: Binding affinity to human cyclophilin B by surface plasmon resonance method
Procedure, shortened: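 Biotinylated cyclophilin proteins examined by single-cycle kinetics SPR. Running buffer 10 mM HEPES pH 7.4, 150 mM NaCl, 0.05% P20, 3% DMSO, with inhibitor. Each concentration injected for 1 min at 50 μL/min, then 10 min dissociation. kon, koff and KD obtained from a 1:1 binding fit.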

[4] = tested on: PBMC; test: Cytotoxicity against PHA-stimulated human PBMC by 5-bromo-2'-deoxyuridine incorporation assay; type: cell-based
Procedure, shortened: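 Fresh PBMCs from two human donors in X-VIVO 15 medium, stimulated with PHA. Seven concentrations taken from a half-log series. Incubated 60 h at 37 °C, 5% CO2, with BrdU added for the final 12 h. Incorporation read by anti-BrdU ELISA at 450 nm. Percent inhibition against PHA-stimulated untreated cells after background subtraction, four-parameter fit giving IC50.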

[5] = Kinetic solubility of the compound in pH 7.0 water; type: physicochemical; settings: read-out: Kinetic_solubility
[6] = tested on: Hepatitis C virus; test: Antiviral activity against HCV subtype 1b in human Huh7.5 cells expressing subgenomic HCV replicons and coexpressing luciferase reporter gene in presence of 40% human serum; type: functional, cell-based, Hepacivirus hominis; settings: genotype 1b, Huh-7
Procedure, shortened: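 Genotype 1b luciferase replicon in Huh7.5 cells with 40% human serum added to the assay medium, in phenol red-free DMEM without G418. Sixteen half-log dilutions in triplicate. Luciferase read after 72 h relative to DMSO-treated cells, giving EC50.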

[7] = tested on: Hepatitis C virus; test: Antiviral activity against HCV subtype 1b in human Huh7.5 cells expressing subgenomic HCV replicons and coexpressing luciferase reporter gene; type: functional, cell-based, Hepacivirus hominis; settings: genotype 1b, Huh-7
Procedure, shortened: (§1)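 Stable Huh7.5 lines carrying genotype 1a or 1b subgenomic replicons with luciferase reporter, made by RNA electroporation and G418 selection. Assay run in phenol red-free DMEM without G418, sixteen half-log compound dilutions, in triplicate. Luciferase signal read after 72 h relative to DMSO controls, giving EC50.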

[8] = Cytotoxicity against human MT4 cells by CDCF probe based assay; type: cell-based
[9] = tested on: Hepatitis C virus; test: Antiviral activity against HCV subtype 1a in human Huh7.5 cells expressing subgenomic HCV replicons and coexpressing luciferase reporter gene; type: functional, cell-based, Hepacivirus hominis; settings: Huh-7; procedure, shortened: as §1
[10] = AUC in dog blood at 1 mg/kg, po after 72 hrs; type: ADME, organism-based, Canis lupus familiaris; set-up: time < 72 hr, dose 1 mg/kg, route oral; settings: whole blood
Procedure, shortened: (§2)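 Oral dosing as a solution in MEPC: rat 25 mg/kg, dog 1 mg/kg. Blood and plasma collected separately over 0−72 h and AUC computed for each matrix.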

[11] = AUC in rat blood at 25 mg/kg, po after 72 hrs; type: ADME, organism-based; set-up: time < 72 hr, dose 25 mg/kg, route oral; settings: whole blood; procedure, shortened: as §2
[12] = biological target: T2, Solute carrier organic anion transporter family member 1B1 (Homo sapiens, UniProt Q9Y6L6); test: Inhibition of OATP1B1 (unknown origin) expressed in CHO cells using 8-fluorescein-cAMP substrate by fluorescent photometry; type: ADME, cell-based
T2 sequence (Q9Y6L6 whole entry): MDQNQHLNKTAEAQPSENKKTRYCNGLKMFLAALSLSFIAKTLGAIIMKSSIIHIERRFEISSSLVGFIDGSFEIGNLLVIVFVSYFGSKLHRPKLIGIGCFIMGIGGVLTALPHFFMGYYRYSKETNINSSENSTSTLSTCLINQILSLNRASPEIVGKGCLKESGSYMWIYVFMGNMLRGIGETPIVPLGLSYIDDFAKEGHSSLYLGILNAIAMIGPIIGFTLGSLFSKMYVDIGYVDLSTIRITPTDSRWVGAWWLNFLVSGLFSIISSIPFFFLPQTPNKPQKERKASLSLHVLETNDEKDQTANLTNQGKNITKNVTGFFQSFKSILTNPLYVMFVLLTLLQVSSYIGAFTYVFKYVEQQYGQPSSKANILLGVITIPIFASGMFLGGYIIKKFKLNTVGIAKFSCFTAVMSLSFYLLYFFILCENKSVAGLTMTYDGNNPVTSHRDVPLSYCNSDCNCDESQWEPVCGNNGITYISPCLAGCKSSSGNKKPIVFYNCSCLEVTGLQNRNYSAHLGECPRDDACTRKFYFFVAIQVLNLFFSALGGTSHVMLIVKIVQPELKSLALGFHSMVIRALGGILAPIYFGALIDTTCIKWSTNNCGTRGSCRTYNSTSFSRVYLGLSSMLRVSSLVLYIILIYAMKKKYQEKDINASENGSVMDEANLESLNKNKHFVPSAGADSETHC
Procedure, shortened: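 CHO-OATP1B1 cells and vector control cells cultured 2 days, then washed and equilibrated 15 min in HBSS + 10 mM HEPES. Exposed 10 min to 2.5 μM 8-fluorescein-cAMP with inhibitor at 0−30 μM (up to 1% DMSO). Cells washed and lysed, uptake measured by fluorescence, and IC50 taken from the concentration-response curve.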

[13] = biological target: ATP-binding cassette sub-family C member 2 (Homo sapiens, UniProt Q92887); test: Inhibition of human MRP2 expressed in Sf9 cells inside out vesicles using CDCF substrate
Procedure, shortened: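 Inside-out vesicles from baculovirus-infected Sf9 cells expressing hMRP2, with CDCF as probe. ATP-dependent uptake taken as uptake with ATP minus uptake with AMP. Remaining activity calculated as uptake with inhibitor divided by uptake without, and the inhibition value derived from that.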

[14] = biological target: Peptidyl-prolyl cis-trans isomerase A (Homo sapiens, UniProt P62937); test: Binding affinity to human cyclophilin A by surface plasmon resonance method
Chain of Peptidyl-prolyl cis-trans isomerase A (P62937 whole entry): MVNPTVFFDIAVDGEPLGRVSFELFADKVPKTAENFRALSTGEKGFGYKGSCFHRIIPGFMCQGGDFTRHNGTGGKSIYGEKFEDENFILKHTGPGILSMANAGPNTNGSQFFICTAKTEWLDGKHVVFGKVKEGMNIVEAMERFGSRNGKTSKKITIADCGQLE

Chain of Peptidyl-prolyl cis-trans isomerase B (P23284 whole entry): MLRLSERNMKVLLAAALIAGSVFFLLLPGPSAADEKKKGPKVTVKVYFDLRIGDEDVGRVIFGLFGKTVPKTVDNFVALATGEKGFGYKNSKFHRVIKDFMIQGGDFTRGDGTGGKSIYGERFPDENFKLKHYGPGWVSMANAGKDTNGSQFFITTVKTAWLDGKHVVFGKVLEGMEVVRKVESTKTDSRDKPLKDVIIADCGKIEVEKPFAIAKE
Chain of ATP-binding cassette sub-family C member 2 (Q92887 whole entry): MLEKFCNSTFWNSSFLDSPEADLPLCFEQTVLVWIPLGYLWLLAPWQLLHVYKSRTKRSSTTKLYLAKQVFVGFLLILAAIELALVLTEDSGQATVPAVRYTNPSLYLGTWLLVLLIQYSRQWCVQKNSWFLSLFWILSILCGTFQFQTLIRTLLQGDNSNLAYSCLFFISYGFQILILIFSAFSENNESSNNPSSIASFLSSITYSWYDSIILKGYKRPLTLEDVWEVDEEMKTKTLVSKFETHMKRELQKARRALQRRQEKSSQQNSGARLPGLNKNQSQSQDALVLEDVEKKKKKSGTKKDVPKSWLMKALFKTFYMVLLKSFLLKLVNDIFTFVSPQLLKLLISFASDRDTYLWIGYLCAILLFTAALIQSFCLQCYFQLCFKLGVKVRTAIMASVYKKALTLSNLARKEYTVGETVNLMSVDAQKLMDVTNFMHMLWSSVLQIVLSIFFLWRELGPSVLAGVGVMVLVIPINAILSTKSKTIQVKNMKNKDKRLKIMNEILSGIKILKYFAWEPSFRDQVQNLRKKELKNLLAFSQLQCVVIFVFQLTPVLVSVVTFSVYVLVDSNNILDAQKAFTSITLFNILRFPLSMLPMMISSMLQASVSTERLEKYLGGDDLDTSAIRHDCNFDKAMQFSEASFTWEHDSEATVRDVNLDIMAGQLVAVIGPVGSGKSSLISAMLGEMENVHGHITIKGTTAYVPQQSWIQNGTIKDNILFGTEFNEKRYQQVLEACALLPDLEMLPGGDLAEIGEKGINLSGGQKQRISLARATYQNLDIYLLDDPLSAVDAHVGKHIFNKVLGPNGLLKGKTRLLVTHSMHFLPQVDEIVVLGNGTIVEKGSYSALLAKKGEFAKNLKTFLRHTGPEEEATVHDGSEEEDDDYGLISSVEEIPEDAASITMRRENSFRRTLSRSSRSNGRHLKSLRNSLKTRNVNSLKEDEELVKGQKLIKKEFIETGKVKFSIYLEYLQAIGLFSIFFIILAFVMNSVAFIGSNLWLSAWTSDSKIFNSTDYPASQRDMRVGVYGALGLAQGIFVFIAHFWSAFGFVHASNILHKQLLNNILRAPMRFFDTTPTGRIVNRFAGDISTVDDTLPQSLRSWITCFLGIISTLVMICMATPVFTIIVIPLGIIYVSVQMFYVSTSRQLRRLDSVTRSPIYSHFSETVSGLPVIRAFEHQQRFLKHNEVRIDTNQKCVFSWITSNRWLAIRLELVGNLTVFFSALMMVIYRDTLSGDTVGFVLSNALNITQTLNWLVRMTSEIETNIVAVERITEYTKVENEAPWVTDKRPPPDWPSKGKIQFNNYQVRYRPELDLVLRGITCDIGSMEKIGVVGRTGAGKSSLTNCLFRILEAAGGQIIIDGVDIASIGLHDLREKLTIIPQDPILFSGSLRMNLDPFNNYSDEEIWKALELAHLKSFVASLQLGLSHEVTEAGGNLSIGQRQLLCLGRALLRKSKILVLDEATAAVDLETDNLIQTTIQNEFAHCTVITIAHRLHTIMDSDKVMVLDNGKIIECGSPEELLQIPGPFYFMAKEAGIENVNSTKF

Row | IC50 [1] [nM] | logD [2] | Kd [3] [nM] | solubility kinetic [5] [µg/mL] | EC50 [6] [nM] | EC50 [7] [nM] | EC50 [9] [nM] | AUC at 72 h [10] [µM·h] | AUC at 72 h [11] [µM·h] | IC50 [12] [nM] | Ki [13] [nM] | Kd [14] [nM] | SMILES | IC50 [4] [nM] | CC50 [8] [nM]
1 | 880 | 3.9 | 1.2 | 1100 (≈ 818 µM) | 42 | 40 | 70 | 22.1 | 58.4 | 6100 | 140000 | 1.2 | C/C=C/C[C@@H](C)[C@@H](O)[C@H]1C(=O)N[C@@H](CC)C(=O)N(C)[C@H](C)C(=O)N(C)[C@@H]([C@@H](C)CN2CCN(CCOC)CC2)C(=O)N[C@@H](C(C)C)C(=O)N(C)[C@@H](CC(C)C)C(=O)N[C@@H](C)C(=O)N[C@H](C)C(=O)N(C)[C@@H](CC(C)C)C(=O)N(C)[C@@H](CC(C)C)C(=O)N(C)[C@@H](C(C)C)C(=O)N1C | 13200 | > 50000
2 | 220 | > 6 | 1 | < 5 | 116 | 46 | 70 | 2.19 | 22.1 | 800 | 18000 | 2.2 | C/C=C/C[C@@H](C)[C@@H](O)[C@H]1C(=O)N[C@@H](CC)C(=O)N(C)[C@H](C)C(=O)N(CC)[C@@H](C(C)C)C(=O)N[C@@H](C(C)C)C(=O)N(C)[C@@H](CC(C)C)C(=O)N[C@@H](C)C(=O)N[C@H](C)C(=O)N(C)[C@@H](CC(C)C)C(=O)N(C)[C@@H](CC(C)C)C(=O)N(C)[C@@H](C(C)C)C(=O)N1C [ALISPORIVIR] | 500 | > 20000
